Reference: ChEMBL document CHEMBL1153726, “Synthesis and anticancer activity of sclerophytin-inspired hydroisobenzofurans” (Bioorg Med Chem Lett, 2009)

Legend:
Assay type in all cases: functional
HL-60(TB) = experiment: Growth inhibition of human HL-60(TB) cells at 10 nM after 96 hrs by MTT assay; set-up: scale not given: the % may be the effect or the level left
SK-MEL-5 = experiment: Growth inhibition of human SK-MEL-5 cells at 1 nM after 96 hrs by MTT assay; set-up: scale not given: the % may be the effect or the level left
SF-539 [1] = experiment: Growth inhibition of human SF539 cells at 1 nM after 96 hrs by MTT assay; set-up: scale not given: the % may be the effect or the level left
SF-295 [2] = experiment: Growth inhibition of human SF295 cells at 1 nM after 96 hrs by MTT assay; set-up: scale not given: the % may be the effect or the level left
SF-268 [3] = experiment: Growth inhibition of human SF268 cells at 1 nM after 96 hrs by MTT assay; set-up: scale not given: the % may be the effect or the level left
HCT-15 [4] = experiment: Growth inhibition of human HCT15 cells at 1 nM after 96 hrs by MTT assay; set-up: scale not given: the % may be the effect or the level left
A549 [5] = experiment: Growth inhibition of human A549 cells at 1 nM after 96 hrs by MTT assay; set-up: scale not given: the % may be the effect or the level left
A498 = experiment: Growth inhibition of human A498 cells at 10 uM after 96 hrs by MTT assay; set-up: scale not given: the % may be the effect or the level left
OVCAR-4 = experiment: Growth inhibition of human OVCAR4 cells at 10 uM after 96 hrs by MTT assay; set-up: scale not given: the % may be the effect or the level left
MDA-MB-435 = experiment: Growth inhibition of human MDA-MB-435 cells at 10 uM after 96 hrs by MTT assay; set-up: scale not given: the % may be the effect or the level left
LOX IMVI = experiment: Growth inhibition of human LOXIMVI cells at 10 uM after 96 hrs by MTT assay; set-up: scale not given: the % may be the effect or the level left
SF-539 [6] = experiment: Growth inhibition of human SF539 cells at 10 uM after 96 hrs by MTT assay; set-up: scale not given: the % may be the effect or the level left
SF-295 [7] = experiment: Growth inhibition of human SF295 cells at 10 uM after 96 hrs by MTT assay; set-up: scale not given: the % may be the effect or the level left
HT-29 = experiment: Growth inhibition of human HT-29 cells at 10 uM after 96 hrs by MTT assay; set-up: scale not given: the % may be the effect or the level left
HCC 2998 = experiment: Growth inhibition of human HCC2998 cells at 10 uM after 96 hrs by MTT assay; set-up: scale not given: the % may be the effect or the level left
A549 [8] = experiment: Growth inhibition of human A549 cells at 10 uM after 96 hrs by MTT assay; set-up: scale not given: the % may be the effect or the level left
HCT-15 [9] = experiment: Growth inhibition of human HCT15 cells after 96 hrs by MTT assay; settings: HCT-15, 96 h
Summary of the method: (§1)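 Run in the NCI 60 human tumour cell line panel as a five-dose assay. GI50 and LC50 were reported for each cell line.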

Malme-3M [10] = experiment: Growth inhibition of human MALME-3M cells at 10 nM after 96 hrs by MTT assay; set-up: scale not given: the % may be the effect or the level left
U-251 = experiment: Growth inhibition of human U251 cells at 10 nM after 96 hrs by MTT assay; set-up: scale not given: the % may be the effect or the level left
CAKI-1 = experiment: Growth inhibition of human Caki1 cells at 1 nM after 96 hrs by MTT assay; set-up: scale not given: the % may be the effect or the level left
SF-268 [11] = experiment: Growth inhibition of human SF268 cells after 96 hrs by MTT assay; settings: SF-268, 96 h
Summary of the method: (§2)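 Tested in the NCI 60-cell-line panel in five-dose format; GI50 and LC50 values reported for each cell line.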

SF-295 [12] = experiment: Growth inhibition of human SF295 cells after 96 hrs by MTT assay; settings: SF-295, 96 h; summary of the method: as §2
UACC-257 = experiment: Growth inhibition of human UACC257 cells after 96 hrs by MTT assay; settings: UACC-257, 96 h; summary of the method: as §2
OVCAR-3 [13] = experiment: Growth inhibition of human OVCAR-3 cells after 96 hrs by MTT assay; settings: OVCAR-3, 96 h; summary of the method: as §2
[14] = Growth inhibition of human Hs 578T cells after 96 hrs by MTT assay; summary of the method: as §1
SR [15] = experiment: Growth inhibition of human SR cells at 10 nM after 96 hrs by MTT assay; set-up: scale not given: the % may be the effect or the level left
NCI-H226 = experiment: Growth inhibition of human NCI-H226 cells after 96 hrs by MTT assay; settings: NCI-H226, 96 h; summary of the method: as §1
SR [16] = experiment: Growth inhibition of human SR cells after 96 hrs by MTT assay; summary of the method: as §2
BT-549 = experiment: Growth inhibition of human BT549 cells at 100 nM after 96 hrs by MTT assay; set-up: scale not given: the % may be the effect or the level left
SNB-19 = experiment: Growth inhibition of human SNB19 cells at 100 nM after 96 hrs by MTT assay; set-up: scale not given: the % may be the effect or the level left
MDA-MB-468 = experiment: Growth inhibition of human MDA-MB-468 cells at 10 nM after 96 hrs by MTT assay; set-up: scale not given: the % may be the effect or the level left
SK-OV-3 = experiment: Growth inhibition of human SKOV3 cells at 10 nM after 96 hrs by MTT assay; set-up: scale not given: the % may be the effect or the level left
OVCAR-3 [17] = experiment: Growth inhibition of human OVCAR-3 cells at 10 nM after 96 hrs by MTT assay; set-up: scale not given: the % may be the effect or the level left
HOP-92 = experiment: Growth inhibition of human HOP92 cells at 10 nM after 96 hrs by MTT assay; set-up: scale not given: the % may be the effect or the level left
HOP-62 = experiment: Growth inhibition of human HOP62 cells at 10 nM after 96 hrs by MTT assay; set-up: scale not given: the % may be the effect or the level left
SK-MEL-2 = experiment: Growth inhibition of human SK-MEL-2 cells at 1 uM after 96 hrs by MTT assay; set-up: scale not given: the % may be the effect or the level left
Malme-3M [18] = experiment: Growth inhibition of human MALME-3M cells at 1 uM after 96 hrs by MTT assay; set-up: scale not given: the % may be the effect or the level left
K562 = experiment: Growth inhibition of human K562 cells at 1 uM after 96 hrs by MTT assay; set-up: scale not given: the % may be the effect or the level left
SNB-75 = experiment: Growth inhibition of human SNB75 cells at 1 uM after 96 hrs by MTT assay; set-up: scale not given: the % may be the effect or the level left
NCI-H322M = experiment: Growth inhibition of human NCI-H322M cells at 1 uM after 96 hrs by MTT assay; set-up: scale not given: the % may be the effect or the level left
[19] = read-out: LC50 (the source's name)
[20] = read-out: Log10GI50 (converted)
[21] = read-out: Log10LC50 (converted)

Compound C=C(C)[C@H]1CC=C(C)C2=CO[C@@H](c3ccccc3F)[C@@H]21 has an Activity (HL-60(TB)) of 104%, an Activity (SK-MEL-5) of 91% and an Activity (SF-539 [1]) of 91%. For the same compound, the Activity (SF-295 [2]) was 96%, the Activity (SF-268 [3]) was 91% and the Activity (HCT-15 [4]) was 94%. For the same compound, the Activity (A549 [5]) was 93%, the Activity (A498) was 104.48% and the Activity (OVCAR-4) was 88.01%. For the same compound, the Activity (MDA-MB-435) was 109.16%, the Activity (LOX IMVI) was 89.75% and the Activity (SF-539 [6]) was 92.75%. The Activity (SF-295 [7]) was 85.19%, the Activity (HT-29) was 89.53% and the Activity (HCC 2998) was 115.46%. The Activity (A549 [8]) was 71.63%, the GI50 (HCT-15 [9]; read-out: GI50) was 4.38 µM and the CC50 (HCT-15 [9]; [19]) was 51 µM. The GI50 (HCT-15 [9]; [20]) was 4.37 µM, the CC50 (HCT-15 [9]; [21]) was 51.3 µM and the TGI (HCT-15 [9]; read-out: Log10TGI (converted)) was 18.6 µM. For the same compound, the TGI (HCT-15 [9]; read-out: TGI) was 18.6 µM, the Activity (Malme-3M [10]) was 88% and the Activity (U-251) was 94%. It also gave an Activity (CAKI-1) of 96%, a GI50 (SF-268 [11]; read-out: GI50) of 6.95 µM and a CC50 (SF-268 [11]; [19]) of 62.9 µM. It also gave a GI50 (SF-268 [11]; [20]) of 6.92 µM, a CC50 (SF-268 [11]; [21]) of 63.1 µM and a TGI (SF-268 [11]; read-out: Log10TGI (converted)) of 23.4 µM. It also gave a TGI (SF-268 [11]; read-out: TGI) of 23.4 µM, a GI50 (SF-295 [12]; read-out: GI50) of 4.49 µM and a CC50 (SF-295 [12]; [19]) of 45.7 µM. For the same compound, the GI50 (SF-295 [12]; [20]) was 4.47 µM, the CC50 (SF-295 [12]; [21]) was 45.7 µM and the TGI (SF-295 [12]; read-out: Log10TGI (converted)) was 17.4 µM. For the same compound, the TGI (SF-295 [12]; read-out: TGI) was 17.6 µM, the GI50 (UACC-257; read-out: GI50) was 6.71 µM and the CC50 (UACC-257; [19]) was 50.9 µM. For the same compound, the GI50 (UACC-257; [20]) was 6.76 µM, the CC50 (UACC-257; [21]) was 51.3 µM and the TGI (UACC-257; read-out: Log10TGI (converted)) was 21.4 µM. The TGI (UACC-257; read-out: TGI) was 21.3 µM, the GI50 (OVCAR-3 [13]; read-out: GI50) was 3.24 µM and the CC50 (OVCAR-3 [13]; [19]) was 36.5 µM. For the same compound, the GI50 (OVCAR-3 [13]; [20]) was 3.24 µM, the CC50 (OVCAR-3 [13]; [21]) was 36.3 µM and the TGI (OVCAR-3 [13]; read-out: Log10TGI (converted)) was 12.9 µM. It also gave a TGI (OVCAR-3 [13]; read-out: TGI) of 12.8 µM, a GI50 ([14]; read-out: GI50) of 2.72 µM and a CC50 [14, 19] of over 100 µM. The GI50 [14, 20] was 2.69 µM, the CC50 [14, 21] was over 100 µM and the TGI ([14]; read-out: Log10TGI (converted)) was 24.5 µM. For the same compound, the TGI ([14]; read-out: TGI) was 24.8 µM, the Activity (SR [15]) was 81% and the GI50 (NCI-H226; read-out: GI50) was 3.82 µM. The CC50 (NCI-H226; [19]) was 50.6 µM, the GI50 (NCI-H226; [20]) was 3.8 µM and the CC50 (NCI-H226; [21]) was 50.1 µM. The TGI (NCI-H226; read-out: Log10TGI (converted)) was 19.1 µM, the TGI (NCI-H226; read-out: TGI) was 18.9 µM and the GI50 (SR [16]; read-out: GI50) was 0.798 µM. For the same compound, the CC50 (SR [16]; [19]) was 23.9 µM, the GI50 (SR [16]; [20]) was 0.794 µM and the CC50 (SR [16]; [21]) was 24 µM. For the same compound, the TGI (SR [16]; read-out: Log10TGI (converted)) was 3.72 µM, the TGI (SR [16]; read-out: TGI) was 3.67 µM and the Activity (BT-549) was 67%. It also gave an Activity (SNB-19) of 88%, an Activity (MDA-MB-468) of 79% and an Activity (SK-OV-3) of 100%. The Activity (OVCAR-3 [17]) was 88%, the Activity (HOP-92) was 69% and the Activity (HOP-62) was 97%. It also gave an Activity (SK-MEL-2) of 31%, an Activity (Malme-3M [18]) of 19% and an Activity (K562) of 10%. For the same compound, the Activity (SNB-75) was 35% and the Activity (NCI-H322M) was 49%.
